Source: the EternaBench riboswitch data

System: MS2 coat protein
Test: apparent Kd, MS2 coat protein; higher = weaker binding; RNA-MaP array; FMN 200 µM where present
Procedure, shortened: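 The titrant was SNAP-549-labelled MS2 coat protein, run from 0.7 or 1.5 nM in doubling steps to 3 µM. It was applied to designs transcribed by stalled E. coli RNA polymerase on Illumina sequencing-chip clusters, without ligand first and then with constant ligand, in 100 mM Tris-HCl pH 7.5, 80 mM KCl, 4 mM MgCl2, BSA, DTT, yeast tRNA and Tween-20. The apparent Kd is the median of filtered per-cluster binding-curve fits, with green signal normalised to red-channel RNA signal and control-cluster median Fmax.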

[1] = designed as: ON switch for flavin mononucleotide, no ligand
[2] = ligand present: flavin mononucleotide, designed as: ON switch for flavin mononucleotide
[3] = designed as: OFF switch for flavin mononucleotide, no ligand
[4] = ligand present: flavin mononucleotide, designed as: OFF switch for flavin mononucleotide

| Sequence | apparent Kd [1] [nM] | apparent Kd [2] [nM] | apparent Kd [3] [nM] | apparent Kd [4] [nM] |
| --- | --- | --- | --- | --- |
| GCCAUCGCAUGAGGAUAUGCUCGGGUUUCCCGAGCAGAAGGCAUGUCAAAAGACAUGAGGAUCACCCAUGUAGUUAAGAUGGCA | 122 | 8.11 |  |  |
| GCCAUCGCAUGAGGAUAUGCUCGGGUUUCCCGAGCAGAAGGCAUGUCAUAAGACAUGAGGAUCACCCAUGUAGUUAAGAUGGCA | 813 | 35.9 |  |  |
| GCCCAGCCCAGGCCCACGGCAUCACAGGAUAUGCCGAUAACAUGAGGAUCACCCAUGUCAACUCCGCAGAAGGGUGAUAUCGUG | 121 | 22.1 |  |  |
| GCCCGGGCUAACAUGAGGAUCACCCAUGUGUUAUACUUAAUAUAGGAUAUGUUUAUACUUUUUGGGCAGAAGGAUGGCCCGGGC | 68.2 | 61.7 |  |  |
| GCCCUAAGGCGGGCCGACCAUACAUGAGGAUCACCCAUGUCGAGAAGGUGCUCACGGGUGGGUGGCAAGGAUAUCGGGUCGGAU | 77.1 | 41.4 |  |  |
| GCCGACCAGAAGUCGGUACGGAGGAGAAGGCGCCUCCUGGGUCCACAUGAGGAUCACCCAUGUGGCGAGGAUAUCCUCAGUUUU |  |  | 16.4 | 126 |
| GCCGGAUUUGUGAGGAUAUACCUAUGGAUACAUAGGUAGAAGGCACAUGAGGAUCACCCAUGUACCUCACCGGC |  |  | 16.7 | 69.2 |
| GCCUACUGGCGAGGAUAUUCUGUGCGGUUCCGGCUCGUGUCUGUUACAUGAGGAUCACCCAUGUGGGAGAAGGUGUCUGUGGCC |  |  | 7.53 | 7.41 |
| GCCUAUGUGGAGGAUAUCGACUUCGAAAGAAGUCGAGAAGGCCACACAUGAGGAUCACCCAUGUGAUGCCAGGC |  |  | 122 | 86 |
| GCCUCACAUGAGGAUCACCCAUGUCAGGAUAUAGGAGACGGUAGCUUUGCUGCCUUCGCUAGAAGGGACUGGCU |  |  | 33.5 | 55.4 |
| GCCUGAUCAACUCUAGGCCCAGACAGAAGGGCACACGGUCUAAGUCACAUGAGGAUCACCCAUGUGCAGGAUAUGUCUCGACUC |  |  | 8.03 | 21.4 |
| GCCUUACCGGUCAGGAUAUACAUUUGUUACUCCUUGUAGAAGGGACAUGAGGAUCACCCAUGUACAUUACAUUC |  |  | 19.4 | 20.4 |
| GCCUUAUCGGUCAGGAUAUACACCUGUUAGUUGUUGUAGAAGGGACAUGAGGAUCACCCAUGUACAUUACAUUG |  |  | 23.1 | 40.1 |
| GCCUUAUCUGUCAGGAUAUACAAUUUUUUUUUUUUGUAGAAGGGACAUGAGGAUCACCCAUGUACAUUACAUUG |  |  | 34 | 57.9 |
| GCGAGUAAAGCAGGAUAUCUAUUGUCUCGGAAACAUGAGGAUCACCCAUGUAGAGAAGGGCUAAGUCAUACAAUUCGAACUCGC |  |  | 11.2 | 10.8 |
| GCGAUUAAGUAGAAGGUACGAUAUAAAUCAAUGUAAGGAUAUACUGACAUGAGGAUCACCCAUGUUUAAUUUGUUUACUGUCGC | 7.42 | 5.99 |  |  |
| GCGAUUUUGUAAGGAUAUACACGAGUUUUAAGUGUAGAAGGUACUUACAUGAGGAUCACCCAUGUAUUAAUGUUUAAUAGUCGC | 8.5 | 6.84 |  |  |
| GCGAUUUUGUAAGGAUAUACUCUGUGAUGAAGAGUAGAAGGUACUUACAUGAGGAUCACCCAUGUUUAACGAGAUACUAAUCGU | 42.1 | 21.2 |  |  |
| GCGCAGUCAGGAUAUGCCGCUGGCGAUCACCGUGGGCAAAGGCAGAAGGGACAUGAGGAUCACCCAUGUGGCGC |  |  | 72.1 | 32.9 |
| GCGGAGAUACAGAAGGGAUAAGCCCUGGGCUAAUCAGGAUAUGUACGACGCAUCGUACAUGAGGAUCACCCAUGUAGCCGCUUG | 483 | 85.6 |  |  |
| GCGGCUAAUGCAGGAUAUCGGCACGUGUAGUGCCGAGAAGGGCACAUGAGGAUCACCCAUGUGAUCAAUCAAUGUUAAUGCCGC |  |  | 8.86 | 44.2 |
| GCGGUACAUGAGGAUCACCCAUGUCAGGAUAUCCGCUGUUUGUCGAUUGGCGGGCGGUGGAGAAGGGACCUCGC |  |  | 80.4 | 81.6 |
| GCGUAACAUGAGGAUCACCCAUGUACCCGAGAAUUCGGGUGUAGAAGGGUGACCGGUCGUUUGGCACAGGAUAUACACGUUGUG | 30.1 | 16.8 |  |  |
| GCGUAAUAGGUGUAGCUAGUCGUUCAAGAAGGGUGAAGAACAUGAGGAUCACCCAUGUGGUCUAUACAGGAUAUUGAUAUACGC |  | 66.6 |  |  |
| GCGUAGAUAGCAGGAUAUAUGUUUCCUACAUGAGGAUCACCCAUGUAGGUGAUCAGCCGAGAAAAGUAGAAGGGCUAUCUAUGC | 17.4 | 14.5 |  |  |
| GCGUAUAUAUUAUUUAUUUAACAGUCAGAAGGUGAGAAGACGACAUGAGGAUCACCCAUGUUAUUCAAGGAUAUGAUAAUGCGC | 27.5 | 13.3 |  |  |
| GCGUAUGAAAAUAUGUCUGAGGGCAGAAGGCACAUGAGGAUCACCCAUGUAACGAUCUCUUCAAGUGAGGAUAUGUGCUCAUUG |  |  | 31.8 | 113 |
| GCGUCGAGUGUGAGGAUAUGCUGGUCCUUGGAUCAGCAGAAGGCACAUGAGGAUCACCCAUGUGAAAACGAUGC |  |  | 22.7 | 140 |

| Sequence | apparent Kd [1] [nM] | apparent Kd [2] [nM] | apparent Kd [3] [nM] | apparent Kd [4] [nM] |
| --- | --- | --- | --- | --- |
| GCGUGAAAUGUAGGAUAUGACACAGGAAACUGGUCAGAAGGACAUGAGGAUCACCCAUGUAAUAAGUUCAAGAAUAACACAUGC |  |  | 33.1 | 75.5 |
| GCGUGACAUGAGGAUCACCCAUGUACUCGAGAAAUCGAGUGUAGAAGGGUGACCGGUCGUUUGGCACAGGAUAUACACGCUGUG | 27.3 | 16.3 |  |  |
| GCGUUGAACGAGAAGGCCAAUACAUGAGGAUCACCCAUGUUGUGAUGUUUUGGAGGAUAUCGAUCGUCGUCUCAUGAGCAACGC |  |  | 7.47 | 10.2 |
| GCUACAUAUUUUAAGUUUGAUUAUCUAGAAGGUAGAUACAUGAGGAUCACCCAUGUUUAGAGUUCUAAGGAUAUAGUUUGUAGC | 6.12 | 5.91 |  |  |
| GCUACGCCUGACAUGAGGAUCACCCAUGUUAGAUUGUUAUGUCAGGAUAUUGUCUAGAAACUAGACAAGAAGGGAUGUGUAGCU | 728 | 66.5 |  |  |
| GCUAGUAUUGCAGGAUAUUGUGUUUAAGGAUGGCAAGAAGGGCAUUACAUGAGGAUCACCCAUGUUUUCCGUAGUCAUACUAGC |  |  | 7.34 | 7.28 |
| GCUAGUCAUGUCAGGAUAUGCAGUUCCUUGGAACUGCAGAAGGGACAUGAGGAUCACCCAUGUGCCUAGCUAGC |  |  | 41.1 | 357 |
| GCUCAGUAAGGAUAUUAAUGACGCUGUUAUUCAGCGUCAGCUGAGAAGGUACAUGAGGAUCACCCAUGUGGUGA |  |  | 210 | 117 |
| GCUCGAUGCGCUGAGAACAUGAGGAUCACCCAUGUAAAUGGUCAGGAUAUUUACGUGCUUUAUGUAGAGAAGGGACCAUCGAGC | 110 | 27.3 |  |  |
| GCUCUAUGCUAGAAGGCGUGAAACAUGAGGAUCACCCAUGUCAAAGAAGUGAGGAUAUAGCAUAGAGCAAAAGUGCGAAAGCAC | 16.9 | 7.32 |  |  |
| GCUCUAUGCUAGAAGGCGUGAAACAUGAGGAUCACCCAUGUCAAAGACGUGAGGAUAUAGCAUAGAGCAAAAGUGCGAAAGCAC | 5.49 | 5.29 |  |  |
| GCUGACGAUGUAGGAUAUCAGUAUAAUAAAUACUGAGAAGGACAUGAGGAUCACCCAUGUCUCCAACGUCAGCAGAGGAAACUC |  |  | 15.9 | 16.8 |
| GCUGAUGCAGGAUAUAUAUGAAGCGUUCGAAUAGAAUGCGAACAUGAGGAUCACCCAUGUAGAAGGGCAUUGGC |  |  | 14.6 | 20.1 |
| GCUGCAUAGGCAGGAUAUGCAACAAUUCGAAUAAAAUAUAACGAAUUGACAUGAGGAUCACCCAUGUAGAAGGGCCUGUGCAGU |  |  | 18.6 | 20 |
| GCUGCAUAGGCAGGAUAUGCAAUAAUUCGAAUAAAAUUUAACGAAUUAACAUGAGGAUCACCCAUGUAGAAGGGCCUGUGCAGU |  |  | 5.49 | 4.69 |
| GCUGUCGCAUGAGGAUAUGGUCAGCUUUGCUGACCAGAAGGCAUGUCAAUAGACAUGAGGAUCACCCAUGUAGUAAGGGCGGCU | 466 | 48.8 |  |  |
| GCUGUCGUAUGAGGAUAUGGUCACCUUUGGUGACCAGAAGGCAUGUCAAUAGACAUGAGGAUCACCCAUGUAGUAAAGACAGCA | 391 | 39.4 |  |  |
| GCUGUGGCAUGAGGAUAUGGUCAGGUUUCCUGACCAGAAGGCAUGUCAAUAGACAUGAGGAUCACCCAUGUAGUUAACACAGCA | 514 | 45.9 |  |  |
| GCUUUAGUAUCACAUGUAUUACAUGAGGAUCACCCAUGUUACUAGGAUAUGUAUUAGAAUUUACAACAGAAGGAGUAAGAAUGU |  |  | 7.49 | 8.93 |
| GGAAAACAUGAGGAUCACCCAUGUGAGGAUAUCGAUGUCCAAAAAGAGGUGCGGGACUCGAGAAGGCACUUGGA |  |  | 55.1 | 54 |
| GGAAAUCAUGUAGGAUAUGCAUGGCGAAGCUACGCAGAAGGACAUGAGGAUCACCCAUGUUCUAGCUACCGAGUUCGGUGGCAA |  |  | 21.6 | 114 |
| GGAACGCUUGACAUGAGGAUCACCCAUGUUAGAUUGUUAUGUCAGGAUAUAGUCUAGAAACUAGACUAGAAGGGAUAUGUUUCU | 428 | 87.7 |  |  |
| GGACGGUUAGUUAGGAUAUGCUCUACCUCGGUAGAGCAGAAGGGACAUGAGGAUCACCCAUGUGAAAACUGUUC |  |  | 19.4 | 21.3 |
| GGACGUCACAUGAACAUGAGGAUCACCCAUGUAACUAGACAUGAGGAUAUGGAACCUAAUUGGUUCCAGAAGGCAUGGACGUCC | 194 | 32.2 |  |  |
| GGACGUCACAUGAACAUGAGGAUCACCCAUGUGAAAACACAUGAGGAUAUGGAUCCUAAUUGGAUCCAGAAGGCAUGGACGUCC | 476 | 27.2 |  |  |
| GGACGUCACAUUUACAUGAGGAUCACCCAUGUCGAAAGACAUGAGGAUAUGCAUCCUAAUUGGAUGCAGAAGGCAUGGACGUCC | 335 | 245 |  |  |
| GGAGAACAUGAGGAUCACCCAUGUGAGAGGGAUGUAGGAUAUGUGAGGAGUAAAGGAGGGACAGAAGGACAGAGAU | 45.8 | 43.8 |  |  |
